Assays:
[1] = Increase in neuronal survival in embryonic chick dorsal root ganglion sensory neurons assessed as normalized neuronal survival response equivalent to 20% for BDNF after 48 hrs; format: functional, Gallus gallus, DRG neuron
In short: (§1)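 Primary embryonic chick DRG sensory neuron cultures. Peptides tested in log10 increments, with surviving neurons counted after 48 h. Triplicate well counts averaged and normalised between BDNF positive (100%) and negative (0%) controls. Data given as mean ± SEM, n = 3–4. pEC20BDNF is the negative log10 of the concentration giving 20% of the BDNF survival response.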

[2] = Increase in neuronal survival in embryonic chick dorsal root ganglion sensory neurons at 10 uM to 10 nM after 48 hrs relative to BDNF; format: functional, Gallus gallus, DRG neuron; in short: as §1
[3] = Stability in mouse plasma assessed as half life at 0.2 mg; format: ADME, cell-free
In short: (§2)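 Peptide (0.2 mg) incubated at 37 °C in single-mouse plasma diluted 50% in PBS, sampled over 24 h. Each aliquot put on ice, treated with lysine (1000 equiv) to displace protein binding, then MeCN to precipitate proteins, centrifuged at 4 °C and diluted for HPLC. Peak areas taken as ratio to 4-isopropylbenzyl alcohol internal standard, as % of t = 0; three experiments.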

[4] = Apparent permeability across apical to basolateral side in human Caco-2 cells at 200 uM after 150 mins; format: ADME, cell-based
In short: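 Caco-2 cells (passage 82–96) grown 24–25 days on polycarbonate Transwell supports (0.45 µm pore, 1.13 cm²). Basolateral samples taken every 30 min for 150 min with buffer replacement. Samples acetylated, lyophilised, redissolved in 2% TFA and centrifuged; bis-acetylated peptide quantified by LCMS. Papp given as mean ± SEM from 3–4 monolayers.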

[5] = (§3) Stability in mouse plasma assessed as degradation; format: ADME, cell-free; conditions: read-out: Activity; in short: as §2
[6] = Increase in neuronal survival in embryonic chick dorsal root ganglion sensory neurons at 10 uM to 0.1 nM after 48 hrs relative to BDNF; format: functional, Gallus gallus, DRG neuron; conditions: in the assay text read “at 100 uM” for “at 10 uM to 0.1 nM”; in short: as §1
[7] = tested on: Plasma; assay: as §3; format: ADME, cell-free; in short: as §2
[8] = Increase in neuronal survival in embryonic chick dorsal root ganglion sensory neurons at 10 uM to 0.1 nM after 48 hrs relative to BDNF
[9] = Increase in neuronal survival in embryonic chick dorsal root ganglion sensory neurons at 0.1 uM after 48 hrs relative to BDNF; format: functional, Gallus gallus, DRG neuron; conditions: in the assay text read “0.01 uM” for “0.1 uM”; in short: as §1

SMILES | half-life [3] [h] | Papp A→B at 2.5 h, 200 µM [4] [×10⁻⁶ cm/s] | metabolised [5] [%] | Activity [7] | Activity [1] | Activity [2] [%] | Activity [6] [%] | Activity [8] [%] | Activity [9] [%]
C[C@@H]1NC(=O)[C@H]2CCCN2C(=O)[C@H](CCCNC(=N)N)NC(=O)[C@H](CCCCN)NC(=O)[C@H](CCCCN)NC1=O | > 24 | 0.642 | – | Stable | 7.3 | – | 67.7 | 37.3 | –
CCCCCCCCCCCCCCCC(=O)NCCCC[C@@H]1NC(=O)[C@H]2CCCN2C(=O)[C@H](CCCNC(=N)N)NC(=O)[C@H](CCCCN)NC(=O)[C@H](CCCCN)NC1=O | – | – | – | – | 9.1 | 49.4 | – | – | 28.4
N=C(N)NCCC[C@@H]1NC(=O)[C@H](CCCCN)NC(=O)[C@H](CCCCN)NC(=O)[C@H](CCCCN)NC(=O)[C@H]2CCCN2C1=O | – | – | – | – | 7.5 | 60.9 | – | – | –
N=C(N)NCCC[C@@H]1NC(=O)[C@H](CCCCN)NC(=O)[C@H](CCCCN)NC(=O)[C@H](Cc2ccccc2)NC(=O)[C@H]2CCCN2C1=O | – | – | – | – | 5.3 | 21.8 | – | – | –

Further lines, with some results ahead:

half-life [3] [h] | Papp A→B at 2.5 h, 200 µM [4] [×10⁻⁶ cm/s] | metabolised [5] [%] | Activity [7] | SMILES | Activity [1] | Activity [2] [%] | Activity [6] [%] | Activity [8] [%] | Activity [9] [%]
> 24 | 0.922 | 20 | – | CCCCCCCC(=O)NCCCC[C@@H]1NC(=O)[C@H]2CCCN2C(=O)[C@H](CCCNC(=N)N)NC(=O)[C@H](CCCCN)NC(=O)[C@H](CCCCN)NC1=O | 7.5 | 38.7 | – | – | –
– | 0.288 | – | – | CCCC[C@@H]1NC(=O)[C@H]2CCCN2C(=O)[C@H](CCCNC(=N)N)NC(=O)[C@H](CCCCN)NC(=O)[C@H](CCCCN)NC1=O | 6.2 | 36.2 | – | – | –
– | 0.929 | – | – | CCCCC(=O)NCCCC[C@@H]1NC(=O)[C@H]2CCCN2C(=O)[C@H](CCCNC(=N)N)NC(=O)[C@H](CCCCN)NC(=O)[C@H](CCCCN)NC1=O | 7.7 | 39.4 | – | – | –

From ChEMBL document CHEMBL1154000, “Modified low molecular weight cyclic peptides as mimetics of BDNF with improved potency, proteolytic stability and transmembrane passage in vitro” (Bioorg Med Chem, 2009)
